The values below come from paper PMC2877169 (Journal of medicinal chemistry, 2010).

Data set [1] concerns P450 enzymes. The settings on record: read-out: inhibition of P450 enzymes; previously reported weak inhibitor; cited from earlier work.
Data set [2] has as its system T. cruzi amastigotes. Nature of the data set: T. cruzi amastigote growth. The settings on record: relative to compound 1. The format is cell-based, Trypanosoma cruzi.
For data set [3], the target named is rat protein farnesyltransferase (Rattus norvegicus, UniProt Q02293+Q04631). The data set is described as follows: Rat protein farnesyltransferase inhibition assay. The format is biochemical. The settings on record: for fold reduction in potency/affinity for protein farnesyltransferase compared to 1: relative to compound 1.
The target in data set [4] is recombinant Tc-L14DM (lanosterol 14α-demethylase) (Trypanosoma cruzi, UniProt Q7Z1V1). Nature of the data set: Binding to recombinant Tc-L14DM by difference optical spectroscopy. In a few lines: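 Difference optical spectroscopy on recombinant T. cruzi lanosterol 14α-demethylase held at 1.4 μM, with test compound added at 200 nM – 2 uM; binding read from the difference spectra.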

Bounds are passed on as bounds.

Chain of recombinant Tc-L14DM (lanosterol 14α-demethylase) (Q7Z1V1 whole entry): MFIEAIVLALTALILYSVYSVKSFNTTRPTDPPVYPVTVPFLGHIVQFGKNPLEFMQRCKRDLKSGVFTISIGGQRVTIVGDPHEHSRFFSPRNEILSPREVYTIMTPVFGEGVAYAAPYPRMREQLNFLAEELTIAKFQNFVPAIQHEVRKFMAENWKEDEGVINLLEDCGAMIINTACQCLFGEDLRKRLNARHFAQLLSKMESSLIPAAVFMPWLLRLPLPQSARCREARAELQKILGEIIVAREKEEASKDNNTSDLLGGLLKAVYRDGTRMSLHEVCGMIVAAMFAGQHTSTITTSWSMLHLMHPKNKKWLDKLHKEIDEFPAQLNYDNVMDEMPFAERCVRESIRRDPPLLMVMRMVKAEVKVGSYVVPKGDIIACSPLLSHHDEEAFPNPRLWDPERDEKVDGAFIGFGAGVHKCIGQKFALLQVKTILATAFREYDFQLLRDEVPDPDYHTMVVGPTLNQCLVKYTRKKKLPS

As to `Cn1cncc1[C@@](N)(c1ccc(Cl)cc1)c1ccc2c(c1)c(-c1cccc(Cl)c1)cc(=O)n2C` [Compound 1, tipifarnib], the IC50 in data set [1] was over 10000 nM.
Take `COC(c1ccc(Cl)cc1)(c1ccc2c(c1)c(-c1cccc(Cl)c1C)cc(=O)n2C)c1cncn1C` (stereo not shown) [Compound 2]: the “fold more potent at killing T. cruzi amastigotes than 1” value in data set [2] is “about 10 fold”.
For `COC(c1ccc(Cl)cc1)(c1ccc2c(c1)c(-c1cccc(Cl)c1)cc(=O)n2C)c1cncn1C` (stereo not shown) [Compound 3], in data set [3], the “fold reduction in potency/affinity for protein farnesyltransferase compared to 1” value (“fold reduction in potency/affinity” for short) was 100 fold.
For `COC(c1ccc(Cl)cc1)(c1ccc2c(c1)c(-c1ccccc1)cc(=O)n2C)c1cncn1C` (stereo not shown) [Compound 10], in data set [3], the “fold reduction in potency/affinity” value is reported as ~ 500 fold.
In general, Kd refers to a measure of binding affinity in units of concentration. On to `COC(c1ccc(Cl)cc1)(c1ccc2c(c1)c(-c1c(F)cccc1F)cc(=O)n2C)c1cncn1C` (stereo not shown) [Compound 16, 4-(2,6-Difluorophenyl)-6-((4-chlorophenyl)(methoxy)(1-methyl-1H-imidazol-5-yl)methyl)-1-methylquinolin-2(1H)-one], for which, in data set [4], the Kd is under 1400 nM.
For the molecule `COC(c1ccc(Cl)cc1)(c1ccc2c(c1)c(-c1cc(C)cc(C)c1)cc(=O)n2C)c1cncn1C` (stereo not shown) [Compound 17], the “fold reduction in potency/affinity” value in data set [3] is ~ 600 fold.
`Cc1c(Cl)cccc1-c1cc(=O)n(C)c2ccc(C(O)(c3ccc(Cl)cc3)c3cncn3C)cc12` (stereo not shown) [Compound 20, 4-(3-Chloro-2-methylphenyl)-6-((4-chlorophenyl)(hydroxy)(1-methyl-1H-imidazol-5-yl)methyl)-1-methylquinolin-2(1H)-one] gave an IC50 in data set [3] of 796 nM.
`CNC(c1ccc(Cl)cc1)(c1ccc2c(c1)c(-c1cccc(Cl)c1C)cc(=O)n2C)c1cncn1C` (stereo not shown) [Compound 23, 4-(3-chloro-2-methylphenyl)-6-((4-chlorophenyl)(methylamino)(1-methyl-1H-imidazol-5-yl)methyl)-1-methylquinolin-2(1H)-one] had an IC50 in data set [3] of 957 nM.
In the case of `CCn1cncc1C(OC)(c1ccc(Cl)cc1)c1ccc2c(c1)c(-c1cccc(Cl)c1)cc(=O)n2C` (stereo not shown) [Compound 26], the “fold reduction in potency/affinity” value in data set [3] is listed as ~ 1,500 fold.
Take `CCn1cncc1C(O)(c1ccc(Cl)cc1)c1ccc2c(c1)c(-c1cccc(Cl)c1)cc(=O)n2C` (stereo not shown) [Compound 27]: the IC50 in data set [3] was 30 nM.
